# Calls of active or inactive are those of the source. The rule behind the calls is not given here.
# Columns and labels:
# Staphylococcus aureus = test: Antibacterial activity against drug-resistant Staphylococcus aureus; type: functional, organism-based
# Acinetobacter baumannii = test: Antibacterial activity against drug-resistant Acinetobacter baumannii; type: functional, organism-based
# A549 = test: Cytotoxicity against human A549 cells after 72 hrs by CellTiter 96 AQueous one solution cell proliferation assay; type: cell-based; conditions: A549, 72 h
# Outline: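 A549 cells seeded at 1440 cells/well in F12K with 10% FBS and 1% penicillin–streptomycin, with compounds in doubling dilutions from 50 μg/mL final. Incubated 72 h at 37 °C, 5% CO2. MTS added 4 h before the end, OD read at 490 nm. Controls were cells with media and media alone.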
# Clostridioides difficile = test: Antibacterial activity against Clostridium difficile; type: functional, organism-based
# Naegleria fowleri = test: […] activity against Naegleria fowleri; type: functional, organism-based
# Enterobacter = test: Antibacterial activity against drug-resistant Enterobacter; type: functional, organism-based
# Enterococcus faecium = test: Antibacterial activity against drug-resistant Enterococcus faecium; type: functional, organism-based
# Pseudomonas aeruginosa = test: Antibacterial activity against drug-resistant Pseudomonas aeruginosa; type: functional, organism-based
# Leishmania donovani = test: Antileishmanial activity against Leishmania donovani MHOM/SD/75/1246/130 axenic amastigotes infected in mouse J774A.1 cells after 72 hrs by Draq5 staining based assay; type: functional, organism-based; conditions: MHOM/SD/75/1246/130, J774.A1, 72 h
# Outline: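 Amastigotes grown axenically at 37 °C in RPMI 1640, pH 5.5, with Hepes, MES, hemin, xanthine, Tween-80 and 20% heat-inactivated FBS. Parasites added 10:1 to 2000 J774A.1 macrophages per well, 24 h at 37 °C, 5% CO2, then extracellular parasites washed off. Compounds from 10 μg/mL, 1:2 serial dilution, 72 h. Fixed in 2% paraformaldehyde, Draq5 stain, imaged; amastigotes per 500 macrophages counted for IC50.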
# Klebsiella pneumoniae = test: Antibacterial activity against drug-resistant Klebsiella pneumoniae; type: functional, organism-based
SMILES,Activity (Staphylococcus aureus),Activity (Acinetobacter baumannii),IC50 (A549) [µM],Activity (Clostridioides difficile),Activity (Naegleria fowleri),Activity (Enterobacter),Activity (Enterococcus faecium),Activity (Pseudomonas aeruginosa),IC50 (Leishmania donovani) [µM],Activity (Klebsiella pneumoniae)
C=C(C)[C@@H]1CC(=O)[C@H]2[C@H](C1)[C@@H]1C(=O)O[C@@H]3C[C@]4(C)O[C@H]2C(=O)[C@@H]4[C@H]13,inactive,inactive,> 50,inactive,inactive,inactive,inactive,inactive,4.4,inactive
C=C(C)[C@@H]1/C=C/[C@]23O[C@H]2[C@H](C[C@](C)(O)[C@@H](OC(C)=O)C2=CC(C=O)=C(C1)O2)OC3=O,inactive,inactive,> 50,inactive,inactive,inactive,inactive,inactive,12,inactive
CCCCCCCCCCCCCCCCOP(=O)([O-])OCC[N+](C)(C)C [MILTEFOSINE],,,,,,,,,6.2,
C=C(C)[C@H]1CC2=C(C=O)C=C(O2)[C@H]2O[C@]2(C)C[C@@H]2OC(=O)/C(=C\[C@H]1OC(C)=O)[C@H]2OC(C)=O,inactive,inactive,> 50,inactive,inactive,inactive,inactive,inactive,8.5,inactive
C=C(C)[C@@H]1/C=C/[C@]23O[C@H]2[C@H](C[C@@]2(C)O[C@@H]2C2=CC(C=O)=C(C1)O2)OC3=O,inactive,inactive,> 50,inactive,inactive,inactive,inactive,inactive,> 28,inactive
C=C(C)[C@H]1CC2=C(C=O)C=C(O2)[C@H]2O[C@]2(C)C[C@H]2C=C(C(=O)O2)[C@@H](OC(C)=O)C1,inactive,inactive,> 50,inactive,inactive,inactive,inactive,inactive,8.8,inactive
C=C(C)[C@@H]1CCC2=C[C@H](C[C@@]3(C)O[C@@H]3C3=CC(C=O)=C(C1)O3)OC2=O,inactive,inactive,> 50,inactive,inactive,inactive,inactive,inactive,1.9,inactive
C=C(C)[C@@H]1C/C=C2\C(=O)O[C@@H](C[C@@]3(C)O[C@@H]3C3=CC(C=O)=C(C1)O3)[C@@H]2OC(C)=O,inactive,inactive,> 50,inactive,inactive,inactive,inactive,inactive,8.8,inactive
